The text below walks through data of ChEMBL document CHEMBL4616646, “Synthesis and Cytotoxicity Studies of Stilbene Long-Chain Fatty Acid Conjugates” (J Nat Prod, 2020).

One experiment deals with HEK293. Nature of the experiment: Cytotoxicity against HEK293 cells after 68 hrs by MTT assay. To be noted: Homo sapiens, HEK293, 68 h. In kind it is cell-based. The procedure, abridged:
(§1)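 Cells grown in DMEM with 10% FBS and 1% P/S at 37 °C under 5% CO₂, trypsinized and seeded at ~5 × 10⁴ cells per well. Test drugs added after attachment at 0.1 to 100 μM. After 68 h, MTT (4 mg/mL) added for 4 h, supernatant discarded, formazan dissolved in DMSO, absorbance read at 570 nm. IC50 taken as concentration giving ~50% survival; mean ± SD of three independent experiments.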

Another experiment has as its system NCI-H460. Kind of experiment: Cytotoxicity against human NCI-H460 cells after 68 hrs by MTT assay. In kind it is functional, cell-based. To be noted: NCI-H460, 68 h. The procedure, abridged:
as §1
For orientation: Tetrazolium assays rely on reduction of a dye to a coloured formazan, in cell work by metabolically active cells.

The next experiment deals with KB 3-1. Nature of the experiment: Cytotoxicity against human KB3-1 cells after 68 hrs by MTT assay. The experiment is classed as functional, cell-based. To be noted: KB 3-1, 68 h. The procedure, abridged: as §1
The next experiment has as its system MCF7. Nature of the experiment: Cytotoxicity against human MCF7 cells after 68 hrs by MTT assay. The experiment is classed as functional, cell-based. The conditions noted are these: MCF7, 68 h. The essentials: as §1

Bounds are passed on as bounds.

In the case of `CCCCCCCCCCCCCCCCCC(=O)Oc1ccc(/C=C\c2cc(OC)c(OC)c(OC)c2)cc1OC`, the IC50 (usually the concentration that gives 50% inhibition) in the experiment on HEK293 is 3900 nM; with NCI-H460, more than 10000 nM; in the experiment with KB 3-1, 3100 nM; in the experiment on MCF7, 7700 nM.
The corresponding values for `CCCCCCCC/C=C\CCCCCCCC(=O)Oc1cc(/C=C\c2cc(OC)c(OC)c(OC)c2)ccc1OC` are 30 nM, 310 nM, 30 nM and more than 10000 nM.
As to `CCCCCCCCCCCCCCCCCC(=O)Oc1ccc(/C=C/c2cc(OC)c(OC)c(OC)c2)cc1OC`, the IC50 in the experiment on HEK293, in the experiment with NCI-H460, with KB 3-1 and in the experiment on MCF7 was more than 100000 nM in each case.
`CCCCC/C=C\C/C=C\CCCCCCCC(=O)Oc1cc(/C=C/c2cc(OC)c(OC)c(OC)c2)ccc1OC`: the IC50 with HEK293 is 2600 nM; in the experiment with NCI-H460, 2400 nM; in the experiment with KB 3-1, 4900 nM; in the experiment with MCF7 it was more than 10000 nM.
The corresponding values for `CCCCCCCC/C=C\CCCCCCCC(=O)Oc1ccc(/C=C/c2cc(OC)c(OC)c(OC)c2)cc1OC` are more than 100000 nM, more than 100000 nM, more than 100000 nM and more than 100000 nM.
On to `CCCCC/C=C\C/C=C\CCCCCCCC(=O)Oc1ccc(/C=C/c2cc(OC)c(OC)c(OC)c2)cc1OC`, for which the IC50 in the experiment on HEK293, in the experiment on NCI-H460, in the experiment with KB 3-1 and in the experiment on MCF7 was more than 100000 nM in each case.
Take `CCCCCCCCCCCCCCCCCC(=O)Oc1cc(/C=C\c2cc(OC)c(OC)c(OC)c2)ccc1OC`: the IC50 in the experiment with HEK293 was 30 nM; in the experiment on NCI-H460 it was 30 nM; in the experiment with KB 3-1 it was 30 nM; in the experiment on MCF7 it was 240 nM.
On to `CC/C=C\C/C=C\C/C=C\CCCCCCCC(=O)Oc1cc(/C=C/c2cc(OC)c(OC)c(OC)c2)ccc1OC`, for which the IC50 was 2400 nM in the experiment with HEK293, more than 10000 nM in the experiment on NCI-H460, 2400 nM with KB 3-1 and more than 10000 nM in the experiment on MCF7.
On to `COc1cc2c(c(OC)c1OC)-c1ccc(OC)c(=O)cc1[C@@H](NC(C)=O)CC2` [COLCHICINE], for which the IC50 in the experiment on HEK293 is 20 nM; in the experiment on NCI-H460, 60 nM; in the experiment with KB 3-1, 20 nM; in the experiment on MCF7, 60 nM.
`CC/C=C\C/C=C\C/C=C\CCCCCCCC(=O)Oc1ccc(/C=C/c2cc(OC)c(OC)c(OC)c2)cc1OC`: the IC50 with HEK293, in the experiment on NCI-H460, in the experiment with KB 3-1 and in the experiment with MCF7 was more than 100000 nM each time.
Turning to `CCCCC/C=C\C/C=C\CCCCCCCC(=O)Oc1cc(/C=C\c2cc(OC)c(OC)c(OC)c2)ccc1OC`, the IC50 is 20 nM with HEK293, 20 nM with NCI-H460, 20 nM in the experiment on KB 3-1 and more than 10000 nM in the experiment with MCF7.
With `CC/C=C\C/C=C\C/C=C\CCCCCCCC(=O)Oc1cc(/C=C\c2cc(OC)c(OC)c(OC)c2)ccc1OC`, the IC50 in the experiment with HEK293 was 23 nM; with NCI-H460, 10 nM; with KB 3-1 it was 30 nM; in the experiment on MCF7 it was more than 10000 nM.
Consider `CCCCCCCCCCCCCCCCCC(=O)Oc1cc(/C=C/c2cc(OC)c(OC)c(OC)c2)ccc1OC`, for which the IC50 in the experiment with HEK293 was 2900 nM; with NCI-H460, more than 10000 nM; in the experiment on KB 3-1, more than 10000 nM; in the experiment with MCF7 it was more than 10000 nM.
Regarding `COc1ccc(/C=C/c2cc(OC)c(OC)c(OC)c2)cc1O` [E-COMBRETASTATIN A-4], the IC50 was determined as 200 nM in the experiment on HEK293, 250 nM in the experiment with NCI-H460, 100 nM with KB 3-1 and 110 nM in the experiment on MCF7.
With `COc1ccc(/C=C\c2cc(OC)c(OC)c(OC)c2)cc1O` [COMBRETASTATIN A4], the IC50 is 10 nM with HEK293, 10 nM in the experiment with NCI-H460, 10 nM in the experiment on KB 3-1 and 90 nM with MCF7.
